Test results published in ChEMBL document CHEMBL4414568, “Development of Novel Irreversible Pyruvate Kinase M2 Inhibitors” (J Med Chem, 2019).
The source made the active and inactive calls. The calls are words filed in the database; no cut-off is given here.

Legend:
[1] = tested on: NCI-H1975; test: Antiproliferative activity against human NCI-H1975 cells harboring EGFR mutant assessed as reduction in cell viability incubated for 24 hrs by MTT assay; type: functional, cell-based; conditions: NCI-H1975, 24 h
Outline: (§1)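 Cells seeded at 3,500 per well in 10% FBS and left overnight, then exposed to test agent or vehicle in 5% FBS for 24 h. MTT added for 1 h, then medium swapped for DMSO and absorbance read at 560 nm. Viability given as percent of vehicle-treated control. Run in triplicate.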

[2] = molecular target: T1, Malate dehydrogenase, mitochondrial (Homo sapiens) (UniProt P40926); test: Binding affinity to MDHM in human PC9 cells incubated for 1 hr by ABPP-SILAC assay; type: cell-based
T1 sequence (whole entry): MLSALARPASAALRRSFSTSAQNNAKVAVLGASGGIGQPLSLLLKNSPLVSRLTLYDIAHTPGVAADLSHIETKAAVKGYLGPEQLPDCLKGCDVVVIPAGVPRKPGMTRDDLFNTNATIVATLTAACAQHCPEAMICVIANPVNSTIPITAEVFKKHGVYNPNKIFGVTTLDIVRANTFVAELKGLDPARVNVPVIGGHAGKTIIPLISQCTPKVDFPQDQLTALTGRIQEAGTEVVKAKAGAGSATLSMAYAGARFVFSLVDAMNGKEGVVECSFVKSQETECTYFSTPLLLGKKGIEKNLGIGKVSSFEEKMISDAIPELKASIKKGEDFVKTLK
Outline: (§2)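 PC-9 cells passaged at least six times in SILAC DMEM with 10% dialyzed FBS plus 100 µg/mL light or 13C/15N-labeled Arg/Lys. Heavy cells got ABPP probe (1 µM) and light cells DMSO, 1 h at 37 °C. Cells mixed 1:1, sonicated, spun at 100,000g, protein normalized to 1 mg/mL. Click biotin-azide, streptavidin bead pulldown 16 h at 4 °C, SDS-PAGE, on-bead trypsin digestion, LC-MS/MS.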

[3] = tested on: PC-9; test: Induction of basal oxygen consumption rate in human PC9 cells at 0.25 to 1 uM measured after 4 hrs in absence of glucose by seahorse XF96 flux analyser based assay; type: functional, cell-based
Outline: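 PC-9 cells, 5 × 10^4 per well, seeded 24 h ahead, then treated with DMSO or compound at 0.25, 0.5 or 1 µM for 4 h at 37 °C. Cells held 1 h without CO2 in glycolysis medium. Seahorse glycolysis stress test with serial injections of 10 mM glucose, oligomycin and 50 mM 2-DG; ECAR and OCR recorded together. Six wells per point.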

[4] = tested on: Mus musculus; test: In vivo inhibition of PKM2 in human PC9 cells xenografted in athymic nude mouse assessed as reduction in STAT3 expression at 10 mg/kg, ip administered once daily for 25 days measured post-last dose by Western blot analysis; type: functional, organism-based
Outline: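 Tumors from PC-9 xenograft nude mice given 10 mg/kg i.p. daily or vehicle for 25 days (n = 8 per group) were lysed for Western blots of PKM2, EGFR, Stat3 and β-catenin. Bands quantified by ImageJ and normalized to GAPDH.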

[5] = molecular target: T2, Phosphoenolpyruvate carboxykinase [GTP], mitochondrial (Homo sapiens) (UniProt Q16822); test: Binding affinity to PCKGM in human PC9 cells incubated for 1 hr by ABPP-SILAC assay; type: cell-based; outline: as §2
T2 sequence (whole entry): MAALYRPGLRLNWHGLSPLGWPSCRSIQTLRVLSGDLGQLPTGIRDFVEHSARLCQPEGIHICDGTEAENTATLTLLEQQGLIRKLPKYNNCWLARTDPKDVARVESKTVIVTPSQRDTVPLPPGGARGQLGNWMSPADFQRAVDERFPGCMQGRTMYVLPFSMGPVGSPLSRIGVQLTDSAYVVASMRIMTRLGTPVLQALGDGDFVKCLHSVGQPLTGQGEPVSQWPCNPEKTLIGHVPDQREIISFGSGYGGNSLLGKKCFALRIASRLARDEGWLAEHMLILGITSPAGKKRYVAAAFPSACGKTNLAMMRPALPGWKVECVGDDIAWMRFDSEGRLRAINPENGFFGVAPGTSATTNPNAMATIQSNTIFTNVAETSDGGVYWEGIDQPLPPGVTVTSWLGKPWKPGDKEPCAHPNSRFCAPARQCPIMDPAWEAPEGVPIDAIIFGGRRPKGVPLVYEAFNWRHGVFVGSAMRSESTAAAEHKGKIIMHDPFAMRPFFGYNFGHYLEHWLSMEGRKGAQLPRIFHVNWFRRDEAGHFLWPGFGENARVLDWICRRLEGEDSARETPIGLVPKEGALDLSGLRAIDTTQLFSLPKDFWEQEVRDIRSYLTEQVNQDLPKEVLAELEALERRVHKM

[6] = molecular target: Alpha-enolase (Homo sapiens) (UniProt P06733); test: Binding affinity to ENOA in human PC9 cells incubated for 1 hr by ABPP-SILAC assay; type: cell-based; outline: as §2
[7] = molecular target: T3, Pyruvate kinase PKM (Homo sapiens, UniProt P14618); test: Inhibition of PKM2 in human PC9 cells assessed as reduction in STAT3 phosphorylation at 0.5 uM incubated for 24 hrs by Western blot analysis; type: cell-based
Outline: (§3)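 PC-9 cells seeded at 5 × 10^5 cells/mL; after 24 h given 0–1 µM compound or DMSO for 24 h. Lysates run on 10% SDS-PAGE, transferred to nitrocellulose, probed for PKM2, EGFR, p-STAT3, STAT3, p-β-catenin, β-catenin and β-actin with HRP secondaries, ECL detection.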

[8] = molecular target: T3, Pyruvate kinase PKM; test: Inhibition of PKM2 in human PC9 cells assessed as reduction in STAT3 expression incubated for 24 hrs by Western blot analysis; type: cell-based; outline: as §3
[9] = tested on: LNCaP; test: Antiproliferative activity against human LNCAP cells assessed as reduction in cell viability incubated for 24 hrs by MTT assay; type: functional, cell-based; outline: as §1
[10] = tested on: PC-9; test: Antitumor activity against human PC9 cells xenografted in athymic nude mouse assessed as reduction in tumor volume at 10 mg/kg, ip administered once daily for 25 days measured post-last dose; type: functional, organism-based
Outline: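 Female nude mice, 6 weeks old, given s.c. 1 × 10^6 PC-9 cells in Matrigel (1:1). From day 7, once-daily i.p. vehicle or 10 mg/kg compound in sterile water with 0.5% methylcellulose and 0.1% Tween-80, n = 8 per group, for 25 days. Tumor volume and body weight followed, tumors weighed at end.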

[11] = tested on: MCF7; test: Antiproliferative activity against human MCF7 cells assessed as reduction in cell viability incubated for 24 hrs by MTT assay; type: functional, cell-based; conditions: MCF7, 24 h; outline: as §1
[12] = molecular target: T3, Pyruvate kinase PKM; test: Inhibition of N-(4-(3-(3-(Methylamino)-3-oxopropyl)-5-(4'-(prop-2-yn-1-yloxy)-[1,1'-biphenyl]-4-yl)-1H-pyrazol-1-yl)phenyl)propiolamide binding to PKM2 in human PC9 cells at 1 uM preincubated for 1 hr followed by probe addition and measured after 1 hr using antibody by Western blot analysis; type: cell-based
Outline: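 PC-9 cells pretreated with 1 µM compound or DMSO for 1 h, then alkyne probe added at 0.5, 1 or 2 µM for 1 h at 37 °C. Lysates put through Cu-catalysed click with biotin-azide, streptavidin beads 16 h at 4 °C, washes with 0.5% SDS/PBS, 10% SDS-PAGE and PKM2 Western blot.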

[13] = tested on: PC-3; test: Antiproliferative activity against human PC3 cells assessed as reduction in cell viability incubated for 24 hrs by MTT assay; type: functional, cell-based; conditions: PC-3, 24 h; outline: as §1

T3 sequence (P14618 2-531 limits assumed): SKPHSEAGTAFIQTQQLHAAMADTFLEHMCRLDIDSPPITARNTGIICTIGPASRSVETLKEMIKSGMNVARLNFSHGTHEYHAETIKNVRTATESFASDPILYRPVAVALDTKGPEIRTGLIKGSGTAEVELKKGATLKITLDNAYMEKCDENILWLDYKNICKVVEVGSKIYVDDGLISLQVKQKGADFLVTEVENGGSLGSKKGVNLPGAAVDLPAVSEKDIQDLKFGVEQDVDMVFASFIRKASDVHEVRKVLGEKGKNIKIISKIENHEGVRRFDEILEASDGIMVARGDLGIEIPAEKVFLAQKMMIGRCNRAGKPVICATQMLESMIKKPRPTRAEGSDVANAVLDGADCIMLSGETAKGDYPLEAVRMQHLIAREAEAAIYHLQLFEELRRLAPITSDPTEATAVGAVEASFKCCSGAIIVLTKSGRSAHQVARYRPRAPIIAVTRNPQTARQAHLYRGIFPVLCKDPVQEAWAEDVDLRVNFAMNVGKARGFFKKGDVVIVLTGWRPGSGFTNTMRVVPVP
Sequence of Alpha-enolase (Homo sapiens) (P06733 whole entry): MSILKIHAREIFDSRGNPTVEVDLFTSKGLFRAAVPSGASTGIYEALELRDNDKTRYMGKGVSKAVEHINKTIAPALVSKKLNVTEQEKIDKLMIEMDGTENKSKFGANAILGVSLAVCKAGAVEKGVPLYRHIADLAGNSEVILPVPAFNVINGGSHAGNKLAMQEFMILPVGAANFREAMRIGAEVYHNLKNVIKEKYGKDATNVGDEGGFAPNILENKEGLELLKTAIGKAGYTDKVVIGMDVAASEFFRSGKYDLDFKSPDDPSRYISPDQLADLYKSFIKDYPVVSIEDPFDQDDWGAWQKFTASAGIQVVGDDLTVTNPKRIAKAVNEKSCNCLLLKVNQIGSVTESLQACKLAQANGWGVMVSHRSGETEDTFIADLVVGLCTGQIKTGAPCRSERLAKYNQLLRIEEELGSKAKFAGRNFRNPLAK

- IC50 [1]: 1000 nM
- Activity [2]: Active
- Activity [5]: Active
- Activity [6]: Active
- inhibition [7]: inactive
- inhibition [8]: Dose-dependent effect
- IC50 [9]: > 2000 nM
- IC50 [11]: 1000 nM
- inhibition [12]: Active
- IC50 [13]: 600 nM
Compound: C#CC(=O)Nc1ccc(-n2nc(CCC(=O)NC)cc2-c2ccc(-c3ccc(C(F)(F)F)cc3)cc2)cc1
- Activity [3]: Active
- inhibition [4]: Active
- Activity [10]: Active
